Measured values reported in ChEMBL document CHEMBL1140799, “Novel heterocycle-substituted pyrimidines as inhibitors of NF-kappaB transcription regulation related to TNF-alpha cytokine release” (Bioorg Med Chem Lett, 2008).
Active and inactive are the calls of the source. The calls are words filed in the database; no cut-off is given here.

Legend:
[1] = (§1) Inhibition of NF-kappaB-mediated transcriptional activation in human A549 cells; type: cell-based
Jurkat = assay: (§2) Inhibition of AP1-mediated transcriptional activation in human Jurkat cells; type: cell-based
[2] = target: Glycogen synthase kinase-3 beta (Homo sapiens, UniProt P49841); assay: Inhibition of GSK3-beta
THP-1 = assay: Inhibition of LPS-induced TNFalpha production in human THP1 cells; type: functional, cell-based
How it was run: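 THP-1 monocytes seeded at 1 × 10⁶ cells/mL in 1% FCS medium and left overnight. Compound pretreatment for 1 h, then LPS stimulation for 24 h. TNF-α in supernatants measured by sandwich ELISA. IC50 is the mean of n = 3 repeat experiments, SD given.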

[3] = as §2; type: cell-based
Mus musculus [4] = assay: Inhibition of LPS-induced TNFalpha release in BALB/c mouse at 50 mg/kg; type: functional
How it was run: (§3)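 Oral dosing of BALB/c mice 30 min before LPS challenge (0.1 mg/kg ip). Serum TNF-α determined 90 min after LPS. BIRB796 (p38 MAP kinase inhibitor) served as reference compound.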

Mus musculus [5] = assay: Inhibition of LPS-induced TNFalpha release in BALB/c mouse at 300 mg/kg relative to […]; type: functional; how it was run: as §3
A549 = assay: as §1; type: cell-based

Compound	IC50 [1]	IC50 [2]	IC50 [3]	Activity [2]	Activity (Jurkat)	also measured
C1=CC2C(c3ccnc(Nc4ccccc4)n3)=CNN2C=C1 (configuration not stated)	600 nM	150 nM	900 nM			IC50 (THP-1): 140 nM
COc1ccccc1C(=O)N1CCN(c2nc3[nH]nc(NC(=O)C4CC4)c3cc2F)CC1	13100 nM			inactive	inactive	
COc1cccc(Nc2nccc(C3=CNN4C=CC=CC34)n2)c1 (configuration not stated)	1000 nM	100 nM	1800 nM			
COc1ccccc1N1CCN(c2nc3[nH]nc(NC(=O)C4CC4)c3cc2F)CC1	10900 nM			inactive	inactive	Activity (THP-1): inactive
Cc1ccc(-n2nc(C(C)(C)C)cc2NC(=O)Nc2ccc(OCCN3CCOCC3)c3ccccc23)cc1 [DORAMAPIMOD]						inhibition in vivo at 50 mg/kg (Mus musculus [4]): 93%
O=C(Nc1n[nH]c2nc(N3CCN(S(=O)(=O)c4ccccc4C(F)(F)F)CC3)c(F)cc12)C1CC1	9400 nM			inactive	inactive	
Cc1ccc(Cl)cc1Nc1nccc(C2=CNN3C=CC=CC23)n1 (configuration not stated)	4300 nM	10600 nM	4900 nM			

Second part, led by results:

IC50 [1]	IC50 [2]	IC50 [3]	Activity [2]	Compound	Activity (Jurkat)	also measured
10400 nM	320 nM			COCCn1cc(-c2ccnc(Nc3ccccc3)n2)c2ccccc21	inactive	
1700 nM	60 nM	700 nM		C1=CC2C(c3ccnc(Nc4ccccc4)n3)=C(c3ccccc3)NN2C=C1 (configuration not stated)		
1900 nM	30 nM	1600 nM		COc1cccc(Nc2nccc(C3=C(c4ccccc4)NN4C=CC=CC34)n2)c1 (configuration not stated)		
19300 nM			inactive	O=C(Nc1n[nH]c2nc(N3CCN(C(=O)c4ccc(F)cc4F)CC3)c(F)cc12)C1CC1	inactive	
1400 nM	2200 nM			COCCn1cc(-c2ccnc(Nc3cccc(OC)c3)n2)c2cccnc21	inactive	inhibition in vivo at 300 mg/kg (Mus musculus [5]): 89%; IC50 (THP-1): 990 nM
5600 nM	1050 nM	11400 nM		COCCn1cc(-c2ccnc(Nc3ccccc3)n2)c2cccnc21		
7800 nM	140 nM			COCCn1cc(-c2ccnc(Nc3cccc(OC)c3)n2)c2ccccc21	inactive	
			inactive	O=C(Nc1n[nH]c2nc(N3CCNCC3)c(F)cc12)C1CC1	inactive	Activity (A549): inactive
